“And” between values parts separate entries of the source, which are not always exact repeats. Identical values can stand only once. The source made the active and inactive calls.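 How the source made its calls: active means compound needing at most 10 µM to cut the imipenem dose that stops bacterial growth fourfold; inactive means the rest.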
Experiments:
[1] = imipenem potentiation in VIM-2 Acinetobacter isolate, late-stage follow-up, strain YMC07/8/B3323, clinical isolate, powder samples (AID 624096); conditions: VIM-2 Acinetobacter YMC07/8/B3323 growth with imipenem, OD590; measured here: max imipenem potentiation fold; stronger effect = higher value
Procedure, shortened: (§1)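 Material: Acinetobacter cells in broth microdilution | Medium: CAMHB | Also added: Imipenem, two-fold titration | Dosing: Compound two-fold series crossed with imipenem | Schedule: Growth of at least 18 h, aerobic, 37 °C | Detection: OD590 turbidity | Read-out: CLSI MIC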

[2] = system: VIM-2 Acinetobacter YMC07/8/B3323 growth with imipenem, OD590; assay: as above
Procedure, shortened: as §1

MIC [2] | Structure (SMILES) | fold potentiation [1]
> 50 µM (inactive) | O=C(O)CN1C(=O)/C(=C/c2ccccc2Br)SC1=S | 2
> 25 µM (inactive) | O=C(O)CN1C(=O)/C(=C/c2c(F)cccc2C(F)(F)F)SC1=S | 2
6.25 µM | O=C(O)CN1C(=O)/C(=C/c2c(Cl)ccc(Cl)c2Cl)SC1=S | 16
> 50 µM (inactive) | CN1CCN(NC(=O)CN2C(=O)/C(=C/c3ccc(Cl)cc3)SC2=S)CC1 | –
6.25 µM | CC(C)(C)OC(=O)N1CCN(C(=O)CN2C(=O)/C(=C/c3c(Cl)ccc(Cl)c3Cl)SC2=S)CC1 | 16
6.25 µM | O=C(CN1C(=O)/C(=C/c2c(Cl)cccc2Cl)SC1=S)NCc1ccccn1 | 16
> 50 µM (inactive) | CN1CCN(NC(=O)CN2C(=O)/C(=C/c3ccccc3Br)SC2=S)CC1 | 4
3.12 µM | O=C(CN1C(=O)/C(=C/c2c(Cl)cccc2Cl)SC1=S)NN1CCN(Cc2ccccc2)CC1 | –
1.56 µM and 0.781 µM | CN1CCN(C(=O)CN2C(=O)/C(=C/c3c(Cl)ccc(Cl)c3Cl)SC2=S)CC1 | 16 and 32
3.12 µM | O=C(CN1C(=O)/C(=C/c2c(Cl)ccc(Cl)c2Cl)SC1=S)NN1CCCCC1 | 16
> 50 µM (inactive) | CN1CCN(NC(=O)CN2C(=O)/C(=C/c3c(F)cccc3Br)SC2=S)CC1 | 2
3.12 µM and 6.25 µM | CN1CCN(NC(=O)CN2C(=O)/C(=C/c3c(Cl)cccc3Cl)SC2=S)CC1 | 32
> 50 µM (inactive) | O=C(O)CN1C(=O)/C(=C/c2cccnc2)SC1=S | –
3.12 µM | O=C(CN1C(=O)/C(=C/c2c(Cl)cccc2Cl)SC1=S)NN1CCCCC1 | 16
1.56 µM | Cc1cc(C)n(NC(=O)CN2C(=O)/C(=C/c3c(Cl)cccc3Cl)SC2=S)c(=O)c1 | 32
6.25 µM | O=C(O)CN1C(=O)/C(=C/c2c(Cl)ccc(C(F)(F)F)c2Cl)SC1=S | 8
> 50 µM (inactive) | O=C(CN1C(=O)/C(=C/c2c(Cl)cccc2Cl)SC1=S)Nc1cc([N+](=O)[O-])ccc1O | –
1.56 µM | CN1CCN(NC(=O)C(Cc2ccccc2)N2C(=O)/C(=C/c3c(Cl)ccc(Cl)c3Cl)SC2=S)CC1 (stereo unspecified) | 32
> 50 µM (inactive) | O=C(O)CN1C(=O)/C(=C/c2c(F)cccc2Cl)SC1=S | 2
> 50 µM (inactive) | O=C(CN1C(=O)/C(=C/c2c(Cl)cccc2Cl)SC1=S)NN1CCN(S(=O)(=O)c2ccc(Cl)cc2)CC1 | 2
> 50 µM (inactive) | O=C(CN1C(=O)/C(=C/c2c(Cl)ccc(Cl)c2Cl)SC1=S)N1CCN(c2ccccc2Cl)CC1 | –

MIC [2] | Structure (SMILES) | fold potentiation [1]
> 50 µM (inactive) | CN1CCN(NC(=O)CN2C(=O)/C(=C/c3c(F)c(F)c(F)c(F)c3F)SC2=S)CC1 | 2
> 25 µM (inactive) | Cc1ccc(S(=O)(=O)N2CCN(NC(=O)CN3C(=O)/C(=C/c4c(Cl)cccc4Cl)SC3=S)CC2)cc1 | –
> 25 µM (inactive) | CN1CCN(NC(=O)CN2C(=O)/C(=C/c3c(F)cccc3F)SC2=S)CC1 | 4
> 25 µM (inactive) | Cc1cc(C)c(/C=C2\SC(=S)N(CC(=O)NN3CCN(C)CC3)C2=O)c(C)c1 | 4
6.25 µM | O=C(O)CN1C(=O)/C(=C/c2c(C(F)(F)F)ccc(Cl)c2Cl)SC1=S | 16
> 50 µM (inactive) | Cc1cc(C)c(/C=C2\SC(=S)N(CC(=O)O)C2=O)c(C)c1 | –
12.5 µM (inactive) | O=C(O)CN1C(=O)/C(=C/c2c(Cl)cccc2Cl)SC1=S | 16
6.25 µM | O=C(CN1C(=O)/C(=C/c2c(Cl)cccc2Cl)SC1=S)NCc1ccncc1 | 16
> 50 µM (inactive) | O=C(O)CN1C(=O)/C(=C/c2ccc(Cl)cc2)SC1=S | 2
0.781 µM | O=C(CN1C(=O)/C(=C/c2c(Cl)ccc(Cl)c2Cl)SC1=S)NN1CCNCC1 | 32
> 50 µM (inactive) | O=C(O)CN1C(=O)/C(=C/c2ccc(F)cc2)SC1=S | –
0.195 µM | C[N+]1(OS(C)(=O)=O)CCN(NC(=O)CN2C(=O)/C(=C/c3c(Cl)ccc(Cl)c3Cl)SC2=S)CC1 | 32
> 50 µM (inactive) | O=C(O)CN1C(=O)/C(=C/c2ccc([N+](=O)[O-])cc2)SC1=S | 2
3.12 µM | CN1CCN(NC(=O)CN2C(=O)/C(=C/c3c(Cl)ccc(C(F)(F)F)c3Cl)SC2=S)CC1 | 16
> 50 µM (inactive) | O=C(O)CN1C(=O)/C(=C/c2c(F)cccc2F)SC1=S | 2
> 50 µM (inactive) | O=C(O)CN1C(=O)/C(=C/c2ccc3ccccc3n2)SC1=S | –
0.781 µM | CC(C)(C)OC(=O)N1CCN(NC(=O)CN2C(=O)/C(=C/c3c(Cl)ccc(Cl)c3Cl)SC2=S)CC1 | 16
12.5 µM (inactive) | CCN(CC)OC(=O)CN1C(=O)/C(=C/c2c(Cl)cccc2Cl)SC1=S | 8
> 50 µM (inactive) | O=C(O)CN1C(=O)/C(=C/c2c(F)cccc2Br)SC1=S | 2
> 50 µM (inactive) | O=C(O)CN1C(=O)/C(=C/c2c(F)c(F)c(F)c(F)c2F)SC1=S | 2
3.12 µM | O=C(CN1C(=O)/C(=C/c2c(Cl)cccc2Cl)SC1=S)NN1CCNCC1 | 16

MIC [2] | Structure (SMILES) | fold potentiation [1]
> 50 µM (inactive) | CN1CCN(NC(=O)CN2C(=O)/C(=C/c3ccc([N+](=O)[O-])cc3)SC2=S)CC1 | –
1.56 µM | O=C(CN1C(=O)/C(=C/c2c(Cl)ccc(Cl)c2Cl)SC1=S)NCc1ccccn1 | 16 and 32
3.12 µM | CN1CCN(NC(=O)CN2C(=O)/C(=C/c3c(C(F)(F)F)ccc(Cl)c3Cl)SC2=S)CC1 | 32
6.25 µM | O=C(CN1C(=O)/C(=C/c2c(Cl)cccc2Cl)SC1=S)Nc1cccnc1 | 16
1.56 µM | CN1CCN(NC(=O)C(Cc2ccc(Cl)cc2)N2C(=O)/C(=C/c3c(Cl)ccc(Cl)c3Cl)SC2=S)CC1 (stereo unspecified) | 32
0.781 µM and 1.56 µM and 0.391 µM | CN1CCN(NC(=O)CN2C(=O)/C(=C/c3c(Cl)ccc(Cl)c3Cl)SC2=S)CC1 | 32 and 16
3.12 µM | CN1CCN(NC(=O)CN2C(=O)/C(=C/c3c(F)cccc3Cl)SC2=S)CC1 | 32
> 50 µM (inactive) | CCOC(=O)/C=C1\SC(=S)N(CC(=O)O)C1=O | –
1.56 µM | CC(C)C(C(=O)NN1CCN(C)CC1)N1C(=O)/C(=C/c2c(Cl)ccc(Cl)c2Cl)SC1=S (stereo unspecified) | 32
> 50 µM (inactive) | CN1CCN(NC(=O)CN2C(=O)/C(=C/c3ccc(F)cc3)SC2=S)CC1 | –
6.25 µM | CC(C)N1CCN(NC(=O)CN2C(=O)/C(=C/c3c(Cl)cccc3Cl)SC2=S)CC1 | 32
> 50 µM (inactive) | CN1CCN(NC(=O)CN2C(=O)/C(=C/c3ccc4ccccc4n3)SC2=S)CC1 | –
> 50 µM (inactive) | CN1CCN(NC(=O)CN2C(=O)/C(=C/c3cccnc3)SC2=S)CC1 | 4
6.25 µM | CN1CCN(C(=O)CN2C(=O)/C(=C/c3c(Cl)cccc3Cl)SC2=S)CC1 | 16
3.12 µM | CC(C)(C)OC(=O)N1CCN(NC(=O)CN2C(=O)/C(=C/c3c(Cl)cccc3Cl)SC2=S)CC1 | 16
> 25 µM (inactive) | CN1CCN(NC(=O)[C@H](Cc2ccccc2)N2C(=O)/C(=C/c3c(Cl)cccc3Cl)SC2=S)CC1 | 8
3.12 µM | O=C(CN1C(=O)/C(=C/c2c(Cl)cccc2Cl)SC1=S)NN1CCN(C(=O)c2ccccc2)CC1 | 16
> 50 µM (inactive) | CCOC(=O)/C=C1\SC(=S)N(CC(=O)NN2CCN(C)CC2)C1=O | 2
6.25 µM | CC(=O)N1CCN(NC(=O)CN2C(=O)/C(=C/c3c(Cl)cccc3Cl)SC2=S)CC1 | 32
3.12 µM | CN1CCN(NC(=O)CN2C(=O)/C(=C/c3c(F)cccc3C(F)(F)F)SC2=S)CC1 | 2

Source: PubChem BioAssay AID624096 (The Scripps Research Institute Molecular Screening Center, 2012)
